13 compounds from ChEMBL document CHEMBL1129355, “Synthesis of 3 beta-aryl-8-azabicyclo[3.2.1]octanes with high binding affinities and selectivities for the serotonin transporter site” (J Med Chem, 1996) can be followed below.

Assay [1] deals with Sodium-dependent dopamine transporter (Rattus norvegicus, UniProt P23977). The assay can be described thus: Displacement of [125I]RTI-55 from dopamine transporter of rat brain membranes. The class given is cell membranes, Membrane. In a few lines: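 Rat striatal membranes (0.5 mg original wet weight) with 10 pM [125I]RTI-55. Nonspecific binding defined with a 1 μM tropane analog. Displacement curves used 7-10 unlabeled-analog concentrations. IC50 was reported because binding is multiphasic. Mean ± SEM of at least three experiments, each in triplicate.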
Sodium-dependent dopamine transporter, sequence (P23977 whole entry): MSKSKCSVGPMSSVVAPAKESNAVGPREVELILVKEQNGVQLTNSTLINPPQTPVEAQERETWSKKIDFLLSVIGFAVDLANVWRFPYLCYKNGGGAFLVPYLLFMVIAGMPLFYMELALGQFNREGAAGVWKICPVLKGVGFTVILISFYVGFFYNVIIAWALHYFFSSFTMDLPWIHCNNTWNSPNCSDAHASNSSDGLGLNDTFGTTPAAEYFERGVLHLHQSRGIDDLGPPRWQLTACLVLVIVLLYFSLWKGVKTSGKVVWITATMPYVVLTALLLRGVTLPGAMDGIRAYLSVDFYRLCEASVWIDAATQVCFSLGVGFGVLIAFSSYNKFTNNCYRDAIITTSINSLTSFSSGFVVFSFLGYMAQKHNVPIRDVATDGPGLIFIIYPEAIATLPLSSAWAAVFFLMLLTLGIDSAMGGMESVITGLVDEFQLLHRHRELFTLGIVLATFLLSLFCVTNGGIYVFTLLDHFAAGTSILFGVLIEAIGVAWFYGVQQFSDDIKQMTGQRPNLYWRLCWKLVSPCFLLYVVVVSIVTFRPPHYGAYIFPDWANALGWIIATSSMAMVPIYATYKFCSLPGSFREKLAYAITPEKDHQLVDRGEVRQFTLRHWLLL
(In general: Displacement assays read how much labelled ligand stays bound in the presence of the test substance.)

For assay [2], the target named is Norepinephrine transporter (Rattus norvegicus, UniProt Q9WTR4). The assay can be described thus: Displacement of [3H]-nisoxatine from Norepinephrine transporter of rat forebrain membrane. The class given is tissue-based, Brain.
Norepinephrine transporter, sequence (Q9WTR4 whole entry): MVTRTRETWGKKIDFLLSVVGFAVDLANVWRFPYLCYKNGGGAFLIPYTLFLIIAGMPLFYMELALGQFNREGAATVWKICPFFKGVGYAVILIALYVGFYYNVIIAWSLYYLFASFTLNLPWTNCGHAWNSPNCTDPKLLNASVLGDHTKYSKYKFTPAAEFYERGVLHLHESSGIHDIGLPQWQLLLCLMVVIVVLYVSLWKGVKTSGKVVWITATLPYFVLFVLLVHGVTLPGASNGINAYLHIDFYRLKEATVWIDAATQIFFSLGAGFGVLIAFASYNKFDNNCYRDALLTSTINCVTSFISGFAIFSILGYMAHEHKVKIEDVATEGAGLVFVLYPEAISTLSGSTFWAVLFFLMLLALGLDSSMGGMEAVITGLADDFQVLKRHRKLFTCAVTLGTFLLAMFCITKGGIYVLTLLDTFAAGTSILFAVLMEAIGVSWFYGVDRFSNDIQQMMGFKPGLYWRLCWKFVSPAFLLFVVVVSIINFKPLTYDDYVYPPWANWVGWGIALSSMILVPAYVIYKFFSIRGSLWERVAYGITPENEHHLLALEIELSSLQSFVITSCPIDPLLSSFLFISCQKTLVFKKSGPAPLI
In assay [3] the target is Monoamine transporters; serotonin & dopamine (Rattus norvegicus) (UniProt P31652+P23977). Briefly: Relative affinity for dopamine and Serotonin transporters. The class given is protein assay. An outline of the steps: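 Ratio of DAT IC50 ([125I]RTI-55, rat striatum) to SERT Ki ([3H]paroxetine, rat frontal cortex), each from displacement curves of 7-10 concentrations. Triplicate runs, at least three experiments.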
Monoamine transporters; serotonin & dopamine (Rattus norvegicus), sequence (P23977 whole entry, looked up): as the sequence (P23977 whole entry) above
Monoamine transporters; serotonin & dopamine (Rattus norvegicus), sequence (P31652 whole entry, looked up): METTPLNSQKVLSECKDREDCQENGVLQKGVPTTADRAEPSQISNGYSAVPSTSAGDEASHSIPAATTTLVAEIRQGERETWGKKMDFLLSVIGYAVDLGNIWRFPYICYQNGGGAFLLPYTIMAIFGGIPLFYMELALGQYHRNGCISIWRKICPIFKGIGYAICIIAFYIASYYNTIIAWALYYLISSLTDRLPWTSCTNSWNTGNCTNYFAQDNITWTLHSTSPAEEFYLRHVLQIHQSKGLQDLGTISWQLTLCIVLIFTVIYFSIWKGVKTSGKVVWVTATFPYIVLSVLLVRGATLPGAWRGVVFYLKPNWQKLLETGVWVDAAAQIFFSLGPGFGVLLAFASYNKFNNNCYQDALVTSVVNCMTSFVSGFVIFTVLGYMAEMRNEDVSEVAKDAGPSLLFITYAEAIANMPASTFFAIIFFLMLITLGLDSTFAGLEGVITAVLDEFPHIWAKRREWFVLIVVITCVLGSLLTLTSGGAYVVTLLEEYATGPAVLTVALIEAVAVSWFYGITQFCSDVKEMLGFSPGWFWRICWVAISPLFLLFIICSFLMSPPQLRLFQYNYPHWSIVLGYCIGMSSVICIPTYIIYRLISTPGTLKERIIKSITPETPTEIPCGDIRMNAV

The target of assay [4] is Sodium-dependent serotonin transporter (Rattus norvegicus, UniProt P31652). Briefly: Displacement of [3H]paroxetine from Serotonin transporter of rat frontal cortex membrane. The class given is tissue-based. An outline of the steps: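 Rat frontal cortex membranes (50 mg original wet weight) with 0.4 nM [3H]paroxetine. Nonspecific binding defined with 10 μM fluoxetine. Displacement curves used 7-10 unlabeled-analog concentrations. Ki came from the Cheng-Prusoff equation. Mean ± SEM of at least three experiments, each in triplicate.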
Sodium-dependent serotonin transporter, sequence (P31652 whole entry): as the sequence (P31652 whole entry, looked up) above

On to `CCC(=O)C1C(c2ccc(C(CC)CC)cc2)CC2CCC1N2C` (configuration not stated), for which, in assay [1], the 50% inhibitory concentration (IC50) (in general, the midpoint of a concentration-inhibition curve) was determined as 270 nM. Further, the Ki – broadly, a dissociation constant, usually derived from enzyme kinetics or from competition with a known ligand – in assay [2] is greater than 10000 nM; in assay [4] it was 540 nM. In assay [3], the Ratio came out at 0.5.

`C=Cc1ccc(C2CC3CCC(N3)C2C(=O)CC)cc1` (configuration not stated): in assay [1], the half-maximal inhibitory concentration (IC50) came out at 1.5 nM. The Ki in assay [2] was found to be 10.9 nM; in assay [4], 0.32 nM. Further, the Ratio in assay [3] turned out to be 4.7.

As to `CCC(=O)C1C2CCC(CC1c1ccc(C3CCCCC3)cc1)N2` (configuration not stated), the IC50 in assay [1] was found to be 490 nM. Moreover, the figures for the Ki in assay [2] and in assay [4] were 4300 nM and 85 nM, respectively. Also, the Ratio in assay [3] turned out to be 5.8.

In assay [1], `CCC(=O)C1C2CCC(CC1c1ccc(C(C)C)cc1)N2` (configuration not stated) gave an IC50 of 540 nM. For the same compound, the Ki in assay [2] came to 150 nM; in assay [4], 5.3 nM. The Ratio in assay [3] was 72.

For `CCC(=O)C1C2CCC(CC1c1ccc(C(CC)CC)cc1)N2` (configuration not stated), in assay [1], the IC50 was found to be 190 nM. Moreover, the values for the inhibitory constant (Ki) in assay [2] and in assay [4] were 5100 nM and 150 nM, respectively. Further, in assay [3], the Ratio was determined as 1.27.

`CCC(=O)C1C(c2ccc(C3CCCCC3)cc2)CC2CCC1N2C` (configuration not stated): the IC50 in assay [1] came to 320 nM. In addition, the inhibitory constant (Ki) in assay [2] was greater than 10000 nM; in assay [4], 97 nM. Further, the Ratio in assay [3] is 3.3.

With `C=C(C)c1ccc(C2CC3CCC(N3)C2C(=O)CC)cc1` (configuration not stated), the half-maximal inhibitory concentration (IC50) in assay [1] is 16 nM. The Ki is 94 nM in assay [2] and 0.11 nM in assay [4]. Further, the Ratio in assay [3] came to 150.

Compound `CCC(=O)C1C2CCC(CC1c1ccc3ccccc3c1)N2` (configuration not stated) gave an IC50 in assay [1] of 36 nM. Moreover, the Ki in assay [2] amounted to 440 nM; in assay [4] it was 0.22 nM.

`C=C(C)c1ccc(C2CC3CCC(C2C(=O)CC)N3C)cc1` (configuration not stated) registered a half-maximal inhibitory concentration (IC50) in assay [1] of 7.2 nM. The Ki in assay [2] was 794 nM; in assay [4], 0.82 nM. Moreover, the Ratio in assay [3] worked out at 8.8.

For `CCC(=O)C1C2CCC(CC1c1ccc(C)cc1)N2` (configuration not stated), the half-maximal inhibitory concentration (IC50) in assay [1] was 4.7 nM. Besides, the inhibition constant (Ki) in assay [2] was found to be 5.5 nM; in assay [4] it was 19 nM. Further, the Ratio in assay [3] is 0.25.

In the case of `C=Cc1ccc(C2CC3CCC(C2C(=O)CC)N3C)cc1` (configuration not stated), in assay [1], the IC50 is 0.9 nM. Moreover, the values for the Ki in assay [2] and in assay [4] were 78 nM and 3.2 nM, respectively. Moreover, the Ratio in assay [3] came to 0.28.

Take `CCC(=O)C1C(c2ccc(C)cc2)CC2CCC1N2C` (configuration not stated): affinity in assay [2] was put at a Ki of 160 nM. For the same compound, in assay [3], the Ratio came out at 0.063.

In the case of `CCC(=O)C1C(c2ccc3ccccc3c2)CC2CCC1N2C` (configuration not stated), affinity in assay [2] was put at a Ki of 2.9 nM. In addition, the Ratio in assay [3] came out at 0.31.
